We go through 15 molecules from ChEMBL document CHEMBL1641461, “Azaindoles as potent CRTH2 receptor antagonists” (Bioorg Med Chem Lett, 2011).

SMILES strings stand for the structures.

Data set [1] has as its target T1, Prostaglandin D2 receptor 2 (Homo sapiens, UniProt Q9Y5Y4).
T1 sequence (Q9Y5Y4 whole entry): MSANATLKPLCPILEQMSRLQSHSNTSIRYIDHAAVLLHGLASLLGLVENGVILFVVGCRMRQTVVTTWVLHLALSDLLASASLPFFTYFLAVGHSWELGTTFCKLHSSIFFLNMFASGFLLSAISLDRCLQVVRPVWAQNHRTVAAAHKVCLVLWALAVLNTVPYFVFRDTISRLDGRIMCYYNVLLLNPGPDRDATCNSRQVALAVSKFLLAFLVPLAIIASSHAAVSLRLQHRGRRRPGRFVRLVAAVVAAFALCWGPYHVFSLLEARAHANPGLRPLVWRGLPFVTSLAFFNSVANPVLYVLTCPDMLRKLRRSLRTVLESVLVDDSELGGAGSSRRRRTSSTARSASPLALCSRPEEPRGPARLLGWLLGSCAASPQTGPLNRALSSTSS
As to the kind of experiment: Displacement of radioligand from human CRTH2 expressed in HEK293 cells by competitive binding assay. In kind it is cell-based. In short, it runs like this: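 Radioligand competition binding on membranes from HEK293 (EBNA) cells stably expressing hCRTH2, in 10 mM HEPES/KOH. Mean of two or more experiments.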

Data set [2] addresses T2, Prostaglandin D2 receptor (Homo sapiens, UniProt Q13258).
T2 sequence (Q13258 whole entry): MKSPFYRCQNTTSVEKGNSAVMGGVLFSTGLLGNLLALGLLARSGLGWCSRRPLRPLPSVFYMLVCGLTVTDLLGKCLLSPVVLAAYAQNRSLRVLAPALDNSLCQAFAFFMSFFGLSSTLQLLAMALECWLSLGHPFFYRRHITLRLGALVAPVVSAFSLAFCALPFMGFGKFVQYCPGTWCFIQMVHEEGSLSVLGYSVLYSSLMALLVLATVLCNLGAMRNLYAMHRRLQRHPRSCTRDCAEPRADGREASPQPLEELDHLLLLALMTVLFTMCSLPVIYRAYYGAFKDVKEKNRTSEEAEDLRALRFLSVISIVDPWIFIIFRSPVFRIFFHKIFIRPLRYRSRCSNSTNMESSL
As to the kind of experiment: Displacement of radioligand from prostanoid DP receptor expressed in HEK293 cells by competitive binding assay. In kind it is cell-based.

The next data set has as its target T3, Thromboxane A2 receptor (Homo sapiens, UniProt P21731).
T3 sequence (P21731 whole entry): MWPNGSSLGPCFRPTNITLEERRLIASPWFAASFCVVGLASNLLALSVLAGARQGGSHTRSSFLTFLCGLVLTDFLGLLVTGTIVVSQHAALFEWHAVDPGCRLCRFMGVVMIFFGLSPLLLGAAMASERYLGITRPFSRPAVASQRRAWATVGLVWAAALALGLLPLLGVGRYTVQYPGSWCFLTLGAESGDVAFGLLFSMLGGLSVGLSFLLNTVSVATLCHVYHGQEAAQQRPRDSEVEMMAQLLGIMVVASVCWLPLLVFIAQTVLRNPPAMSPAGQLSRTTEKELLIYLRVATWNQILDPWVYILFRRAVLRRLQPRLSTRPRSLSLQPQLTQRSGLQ
As to the kind of experiment: Displacement of radioligand from prostanoid TP receptor expressed in HEK293 cells by competitive binding assay. The class given is cell-based.

The target of data set [3] is T1, Prostaglandin D2 receptor 2. As to the kind of experiment: Antagonist activity at human CRTH2 expressed in HEK293 cells assessed as inhibition of forskolin-induced increase intracellular [125I]cAMP level by scintillation proximity assay. The class given is functional, cell-based. In short, it runs like this:
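Intracellular cAMP measured by ¹²⁵I-cAMP scintillation proximity assay in Hank's balanced salt solution with 25 mM HEPES and forskolin. Values are the mean of two or more experiments.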
(Cyclic AMP is a second messenger, typically raised through Gs and lowered through Gi signalling.)

Another data set addresses Cytochrome P450 2C9 (Homo sapiens, UniProt P11712). As to the kind of experiment: Inhibition of CYP2C9. In kind it is ADME. In a few lines:
(§1)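 CYP2C9 and CYP3A4 inhibition IC50 values, averaged over at least two experiments.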

In a further data set the target is Cytochrome P450 3A4 (Homo sapiens, UniProt P08684). As to the kind of experiment: Inhibition of CYP3A4. In kind it is ADME. In short, it runs like this:
as §1

The nature of data set [4]: Bioavailability in Sprague-Dawley rat at 5 mg/kg, po and 1 mg/kg, iv. The note with it: in vivo. The class given is ADME, organism-based. In short, it runs like this: (§2)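 Rats dosed PO at 5 mg/kg (5 mL/kg) in 0.5% methocel and IV at 1 mg/kg (1 mL/kg) in 60% PEG 200; n = 2.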
The nature of data set [5]: Clearance in Sprague-Dawley rat at 5 mg/kg, po and 1 mg/kg, iv. The class given is ADME, organism-based. The note with it: in vivo. In a few lines: as §2
A short description of data set [6]: Volume of distribution in Sprague-Dawley rat at 5 mg/kg, po and 1 mg/kg, iv. In kind it is ADME, organism-based. The settings on record: in vivo. In short, it runs like this: as §2
Data set [7] is described as follows: Half life in Sprague-Dawley rat at 5 mg/kg, po and 1 mg/kg, iv. The class given is ADME, organism-based. The settings on record: in vivo. In short, it runs like this:
as §2

A further data set concerns Rattus norvegicus. As to the kind of experiment: (§3) Bioavailability in Sprague-Dawley rat at 1 mg/kg, iv. In kind it is ADME, organism-based. The note with it: in vivo.
Data set [8] is described as follows: as §3. The class given is ADME, organism-based. The note with it: Sprague-Dawley, in vivo.

Sequence of Cytochrome P450 3A4 (P08684 whole entry): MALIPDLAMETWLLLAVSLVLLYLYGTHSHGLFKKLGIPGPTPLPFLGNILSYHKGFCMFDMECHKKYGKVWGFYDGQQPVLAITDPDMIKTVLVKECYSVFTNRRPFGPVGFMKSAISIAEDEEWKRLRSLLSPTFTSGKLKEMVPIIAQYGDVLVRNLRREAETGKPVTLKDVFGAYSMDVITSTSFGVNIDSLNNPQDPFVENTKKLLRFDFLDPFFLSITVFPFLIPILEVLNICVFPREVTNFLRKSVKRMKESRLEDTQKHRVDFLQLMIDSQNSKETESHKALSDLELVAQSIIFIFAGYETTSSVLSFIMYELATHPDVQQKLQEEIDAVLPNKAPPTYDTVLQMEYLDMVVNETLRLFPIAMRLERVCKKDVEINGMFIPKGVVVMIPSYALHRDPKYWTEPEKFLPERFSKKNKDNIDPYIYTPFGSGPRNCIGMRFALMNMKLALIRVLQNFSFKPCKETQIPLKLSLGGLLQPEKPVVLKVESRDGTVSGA
Sequence of Cytochrome P450 2C9 (P11712 whole entry): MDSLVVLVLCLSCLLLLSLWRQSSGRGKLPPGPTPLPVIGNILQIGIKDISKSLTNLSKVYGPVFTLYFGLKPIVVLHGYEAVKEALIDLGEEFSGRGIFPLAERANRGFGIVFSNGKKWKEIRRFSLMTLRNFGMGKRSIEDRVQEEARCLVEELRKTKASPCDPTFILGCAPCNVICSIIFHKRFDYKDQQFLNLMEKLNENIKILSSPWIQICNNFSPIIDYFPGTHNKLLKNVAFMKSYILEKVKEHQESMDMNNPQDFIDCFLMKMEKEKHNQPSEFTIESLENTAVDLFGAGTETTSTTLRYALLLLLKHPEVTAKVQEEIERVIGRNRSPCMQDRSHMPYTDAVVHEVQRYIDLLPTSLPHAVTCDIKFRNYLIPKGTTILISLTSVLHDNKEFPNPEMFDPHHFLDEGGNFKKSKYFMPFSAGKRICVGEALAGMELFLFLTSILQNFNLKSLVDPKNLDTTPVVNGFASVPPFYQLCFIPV

Broadly, the Ki is the dissociation constant of the complex between target and ligand, obtained from inhibition or displacement. Read a low Ki as a stronger hold on the target. Regarding `CN([C@@H]1CCc2c(CC(=O)O)c3cnccc3n2C1)S(=O)(=O)c1ccc(F)cc1`, the Ki in data set [1] was 6.72 µM; in data set [2] it was over 3.4 µM; at Thromboxane A2 receptor, over 6.8 µM.

As a reminder, the IC50 is the concentration that gives 50% inhibition. Regarding `CN([C@@H]1CCc2c(CC(=O)O)c3ccncc3n2C1)S(=O)(=O)c1ccc(F)cc1`, the inhibition constant (Ki) in [1] was 0.139 µM; in data set [2], over 12 µM; on Thromboxane A2 receptor, over 22 µM. The 50% inhibitory concentration (IC50) in data set [3] was found to be 0.351 µM.

The term half-life denotes the time needed for the level to fall by half in the phase considered. The low end stands for fast loss, the high end for slow loss. For the molecule `CN([C@@H]1CCc2c(CC(=O)O)c3cccnc3n2C1)S(=O)(=O)c1ccc(F)cc1`, the values for the Ki (in [1]; in [2]; on Thromboxane A2 receptor) were 0.0033 µM, over 47 µM and over 22 µM, respectively. Also, the IC50 is 0.0034 µM in [3], over 50 µM at Cytochrome P450 2C9 and over 50 µM on Cytochrome P450 3A4. Besides, in [4], the bioavailability is 50%. In [5], the clearance is 0.024 L/h/kg. The molecule further registered a Vd in data set [6] of 0.23 L/kg. The molecule further showed a half-life in data set [7] of 7.5 h.

Regarding `CN([C@@H]1CCc2c(CC(=O)O)c3ccc(Cl)nc3n2C1)S(=O)(=O)c1ccc(F)cc1`, the inhibition constant Ki is 0.0018 µM in data set [1], over 18 µM in data set [2] and over 27 µM at Thromboxane A2 receptor. Further, in [3], the IC50 stood at 0.0032 µM.

Consider `CN([C@@H]1CCc2c(CC(=O)O)c3ccc(-c4ccc(F)cc4)nc3n2C1)S(=O)(=O)c1ccc(F)cc1`, for which the inhibition constant (Ki) in data set [1] was 0.0019 µM; in data set [2] it was over 3.8 µM; at Thromboxane A2 receptor, over 1 µM. Besides, the IC50 in [3] was determined as 0.0036 µM.

As for `C[C@@H](C(=O)N(C)[C@@H]1CCc2c(CC(=O)O)c3cccnc3n2C1)c1ccc(F)cc1`, the inhibition constant (Ki) in data set [1] is 0.0034 µM; in data set [2], over 38 µM; on Thromboxane A2 receptor it was over 71 µM. Moreover, the half-maximal inhibitory concentration (IC50) in [3] is 0.0057 µM; at Cytochrome P450 2C9, over 50 µM; on Cytochrome P450 3A4, over 50 µM. Also, the bioavailability in data set [4] is 84%. In data set [5], this molecule returned a clearance of 0.216 L/h/kg. The same molecule had a Vd in data set [6] of 0.67 L/kg. For the same molecule, in data set [7], the half-life is 4 h.

On to `C[C@H](C(=O)N(C)[C@@H]1CCc2c(CC(=O)O)c3cccnc3n2C1)c1ccc(F)cc1`, for which the inhibition constant (Ki) was 0.0211 µM in data set [1], over 12 µM in data set [2] and over 22 µM on Thromboxane A2 receptor. For the same molecule, in data set [3], the IC50 came to 0.0738 µM.

Turning to `CN(C(=O)C(C)(C)c1ccc(F)cc1)[C@@H]1CCc2c(CC(=O)O)c3cccnc3n2C1`, the results for the Ki (in data set [1]; in data set [2]; on Thromboxane A2 receptor) were 0.0047 µM, over 10 µM and over 21 µM, respectively. Moreover, the IC50 in data set [3] amounted to 0.0035 µM. For the same molecule, the F in the data set with Rattus norvegicus stood at 156%. Moreover, the clearance in data set [5] stood at 1.26 L/h/kg. The Vd in [6] worked out at 1.54 L/kg. The same molecule showed a half-life in data set [7] of 1.9 h.

Take `CN(C(=O)C1(c2ccc(F)cc2)CC1)[C@@H]1CCc2c(CC(=O)O)c3cccnc3n2C1`: the inhibition constant Ki in data set [1] was 0.0036 µM; in data set [2] it was over 3.7 µM; on Thromboxane A2 receptor, over 6.8 µM. In addition, the concentration for half-maximal inhibition (IC50) in [3] worked out at 0.0075 µM. The bioavailability in data set [4] is 63%. Besides, in [5], the clearance worked out at 0.72 L/h/kg. This molecule also showed a Vd in data set [6] of 2.2 L/kg. In data set [7], this molecule showed a half-life of 3.1 h.

As for `CN(C(=O)C1(c2ccc(F)cc2)CC1(C)C)[C@@H]1CCc2c(CC(=O)O)c3cccnc3n2C1` (stereo partly specified), the inhibitory constant (Ki) was 0.0051 µM in data set [1], over 4 µM in data set [2] and over 7.2 µM at Thromboxane A2 receptor. Moreover, the IC50 in data set [3] is 0.0044 µM.

Turning to `CN(C(=O)C1(c2ccc(F)cc2)CCC1)[C@@H]1CCc2c(CC(=O)O)c3cccnc3n2C1`, the Ki is 0.0034 µM in data set [1], over 4 µM in data set [2] and over 7.2 µM on Thromboxane A2 receptor. The 50% inhibitory concentration (IC50) in [3] came out at 0.0047 µM. The bioavailability in [4] worked out at 20%. The molecule also showed a clearance in data set [5] of 1.68 L/h/kg. Also, the Vd in data set [6] was found to be 4.58 L/kg. Further, in [7], the half-life was 2.1 h.

For the molecule `CN(C(=O)C1(c2ccc(F)cc2)CCCC1)[C@@H]1CCc2c(CC(=O)O)c3cccnc3n2C1`, the results for the inhibition constant (Ki) (in data set [1]; in [2]; at Thromboxane A2 receptor) were 0.0039 µM, over 4 µM and over 7.2 µM, respectively. In [3], the IC50 stood at 0.0045 µM. For the same molecule, the bioavailability in [4] is 38%. Also, in data set [5], the clearance is 1.08 L/h/kg. Moreover, the Vd in data set [6] worked out at 1.72 L/kg. In data set [7], this molecule showed a half-life of 11.6 h.

As for `CN(C(=O)C1(c2ccc(F)cc2)CCOCC1)[C@@H]1CCc2c(CC(=O)O)c3cccnc3n2C1`, the inhibitory constant (Ki) in data set [1] was 0.0115 µM; in data set [2], over 4 µM; at Thromboxane A2 receptor, over 7.2 µM. The concentration for half-maximal inhibition (IC50) in data set [3] was found to be 0.007 µM.

On to `CN([C@@H]1CCc2c(CC(=O)O)c3ncccc3n2C1)S(=O)(=O)c1ccc(F)cc1`, for which the inhibitory constant (Ki) was 7.19 µM in data set [1], over 1.3 µM in data set [2] and over 7 µM at Thromboxane A2 receptor.

For the molecule `CN([C@@H]1CCc2c(CC(=O)O)c3ccccc3n2C1)S(=O)(=O)c1ccc(F)cc1` [MK-7246], in [8], the bioavailability was 138%. This molecule came in with a clearance in data set [5] of 0.234 L/h/kg. This molecule also displayed a Vd in data set [6] of 1.15 L/kg. The molecule further had a half-life in data set [7] of 4.1 h.
